Experimental findings from ChEMBL document CHEMBL1126988, “Quinolone antibacterials containing the new 7-[3-(1-aminoethyl)-1- pyrrolidinyl] side chain: the effects of the 1-aminoethyl moiety and its stereochemical configurations on potency and in vivo efficacy” (J Med Chem, 1993) are described below.

One may read the MIC as the smallest concentration in the dilution series that meets the test's criterion for growth inhibition.

In brackets after ≈: the same amount, converted by molar mass. Some results are limits rather than exact numbers.

For test [1], the system named is Streptococcus pneumoniae. Briefly: Minimum inhibitory concentration was evaluated in vitro against Streptococcus pneumoniae SV-1. The class given is functional. Particulars: Streptococcus pneumoniae; read-out: MIC. A digest of the protocol:
(§1)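 Standard microtitration broth assay against a panel of 10 Gram-positive and Gram-negative organisms. MIC read in µg/mL and averaged over multiple experiments.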

For test [2], the system named is Providencia rettgeri. The test is described as follows: Minimum inhibitory concentration was evaluated in vitro against Providencia rettgeri M1771. The class given is functional. Particulars: Providencia rettgeri; read-out: MIC. In a few lines:
as §1

The test system of test [3] is Staphylococcus aureus. The test is described as follows: Minimum inhibitory concentration was evaluated in vitro against Staphylococcus aureus UC 76. It is filed as functional. Particulars: Staphylococcus aureus; read-out: MIC. A digest of the protocol: as §1
In test [4] the test system is Klebsiella pneumoniae. The test is described as follows: Minimum inhibitory concentration was evaluated in vitro against Klebsiella pneumoniae MGH2. It is filed as functional. To be noted: Klebsiella pneumoniae; read-out: MIC. In a few lines: as §1
In test [5] the test system is Escherichia coli. Briefly: Antibacterial activity against Escherichia coli Vogel after oral administration in mouse. It is filed as functional. Particulars: for ED50: Escherichia coli, po, read-out: PD50.
The subject of test [6] is Escherichia coli. The test is described as follows: Antibacterial activity in vitro against Escherichia coli Vogel. Particulars: Escherichia coli; read-out: MIC. It is filed as functional. A digest of the protocol:
as §1

The test system of test [7] is Pseudomonas aeruginosa. Briefly: Minimum inhibitory concentration was evaluated in vitro against Pseudomonas aeruginosa UI-18. It is filed as functional. To be noted: Pseudomonas aeruginosa; read-out: MIC. In a few lines: as §1
Test [8] relates to Streptococcus pyogenes. Briefly: Compounds were evaluated in vivo for antibacterial activity for mouse protection against Streptococcus pyogenes C 203 after oral administration. It is filed as functional. To be noted: Streptococcus pyogenes, C 203, po; read-out: PD50.
Test [9] in a line: Clonogenic cytotoxicity against hamster V-79 cells. It is filed as functional, Cricetulus griseus, V79. In a few lines:
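Chinese hamster V-79 cells grown overnight, then drug-treated for 3 h at 37 °C. Medium is replaced with fresh medium and cells are incubated 5 days to allow colony formation. IC50 (µg/mL) is the concentration inhibiting colony formation by 50% relative to control.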

The subject of test [10] is Enterococcus faecalis. Briefly: Minimum inhibitory concentration was evaluated in vitro against Enterococcus faecalis MGH-2. It is filed as functional. Particulars: Enterococcus faecalis; read-out: MIC. In a few lines:
as §1

Test [11] deals with Staphylococcus aureus. The test is described as follows: Minimum inhibitory concentration was evaluated in vitro against Staphylococcus aureus H 228. The class given is functional. To be noted: Staphylococcus aureus; read-out: MIC. In a few lines:
as §1

The subject of test [12] is Streptococcus pyogenes. The test is described as follows: Minimum inhibitory concentration was evaluated in vitro against Streptococcus pyogenes C 203. It is filed as functional. To be noted: Streptococcus pyogenes; read-out: MIC. In a few lines: as §1
The subject of test [13] is Enterobacter cloacae. Briefly: Minimum inhibitory concentration in vitro against Enterobacter cloacae MA 2646. To be noted: Enterobacter cloacae; read-out: MIC. The class given is functional.
In test [14] the test system is Escherichia coli. The test is described as follows: Antibacterial activity against Escherichia coli Vogel after subcutaneous administration in mouse. It is filed as functional. To be noted: Escherichia coli, sc; read-out: PD50.
Test [15] relates to Streptococcus pyogenes. Briefly: Antibacterial activity measured as mouse protection against Streptococcus pyogenes C 203 after subcutaneous administration. It is filed as functional. To be noted: Streptococcus pyogenes, C 203, sc; read-out: PD50.

For `CCN[C@H](C)[C@@H]1CCN(c2nc3c(cc2F)c(=O)c(C(=O)O)cn3C2CC2)C1`, the MIC worked out at 0.025 mg/L (≈ 0.0644 µM) in test [1]; 1.6 mg/L (≈ 4.12 µM) in [2]; 0.025 mg/L (≈ 0.0644 µM) in test [3]; 0.2 mg/L (≈ 0.515 µM) in test [4]; 0.1 mg/L (≈ 0.257 µM) in [6]; 1.6 mg/L (≈ 4.12 µM) in test [7]. The MIC in [10] was 0.05 mg/L (≈ 0.129 µM); in test [11], 0.05 mg/L (≈ 0.129 µM); in test [12], 0.05 mg/L (≈ 0.129 µM); in test [13], 0.4 mg/L (≈ 1.03 µM). In addition, the ED50 in [5] is 7 mg/kg; in test [8], 6 mg/kg; in test [14] it was 6 mg/kg; in test [15], 4 mg/kg. In test [9], this compound returned a Cytotoxicity of 87 µg/mL.

As for `CCN[C@H](C)[C@@H]1CCN(c2c(F)c(N)c3c(=O)c(C(=O)O)cn(C4CC4)c3c2F)C1`, the MIC in [1] turned out to be 0.003 mg/L (≈ 0.00714 µM); in test [2] it was 0.2 mg/L (≈ 0.476 µM); in [3], 0.003 mg/L (≈ 0.00714 µM); in test [4], 0.1 mg/L (≈ 0.238 µM); in test [6], 0.05 mg/L (≈ 0.119 µM); in [7] it was 1.6 mg/L (≈ 3.81 µM). Besides, the MIC in test [10] worked out at 0.025 mg/L (≈ 0.0595 µM); in test [11], 0.006 mg/L (≈ 0.0143 µM); in [12], 0.003 mg/L (≈ 0.00714 µM); in test [13] it was 0.1 mg/L (≈ 0.238 µM). Further, the values for the ED50 in test [8] and in [15] were 1 mg/kg and 0.5 mg/kg, respectively. Also, in [9], the Cytotoxicity stood at 15 µg/mL.

Consider `COc1c(N2CC[C@@H]([C@@H](C)N)C2)c(F)cc2c(=O)c(C(=O)O)cn(C3CC3)c12`, for which the MIC in test [1] stood at 0.013 mg/L (≈ 0.0334 µM); in [2], 0.2 mg/L (≈ 0.514 µM); in test [3], 0.003 mg/L (≈ 0.0077 µM); in test [4], 0.1 mg/L (≈ 0.257 µM); in [6], 0.05 mg/L (≈ 0.128 µM); in test [7], 0.8 mg/L (≈ 2.05 µM). Also, the MIC came out at 0.025 mg/L (≈ 0.0642 µM) in test [10], 0.025 mg/L (≈ 0.0642 µM) in test [11], 0.013 mg/L (≈ 0.0334 µM) in [12] and 0.05 mg/L (≈ 0.128 µM) in test [13]. Also, the ED50 worked out at 6 mg/kg in test [8] and 1 mg/kg in [15]. Moreover, the Cytotoxicity in test [9] was 41 µg/mL.

Regarding `CCn1cc(C(=O)O)c(=O)c2cc(F)c(N3CCC(C(C)N)C3)c(OC)c21` (racemic), the MIC stood at 0.003 mg/L (≈ 0.00795 µM) in test [1]; 0.1 mg/L (≈ 0.265 µM) in test [2]; 0.003 mg/L (≈ 0.00795 µM) in test [3]; 0.1 mg/L (≈ 0.265 µM) in test [4]; 0.05 mg/L (≈ 0.132 µM) in test [6]; 0.8 mg/L (≈ 2.12 µM) in test [7]. Also, the MIC in test [10] was 0.006 mg/L (≈ 0.0159 µM); in test [11] it was 0.006 mg/L (≈ 0.0159 µM); in test [12], 0.003 mg/L (≈ 0.00795 µM); in test [13], 0.1 mg/L (≈ 0.265 µM). Moreover, the ED50 stood at 9 mg/kg in test [5], 3 mg/kg in test [8], 3 mg/kg in test [14] and 0.2 mg/kg in test [15]. Moreover, the Cytotoxicity in test [9] came out at 19 µg/mL.

Consider `CCN[C@H](C)[C@H]1CCN(c2c(F)c(N)c3c(=O)c(C(=O)O)cn(C4CC4)c3c2F)C1` (racemic), for which the MIC in test [1] is 0.003 mg/L (≈ 0.00714 µM); in test [2], 0.1 mg/L (≈ 0.238 µM); in [3], 0.003 mg/L (≈ 0.00714 µM); in test [4], 0.05 mg/L (≈ 0.119 µM); in [6], 0.025 mg/L (≈ 0.0595 µM); in test [7], 0.8 mg/L (≈ 1.9 µM). For the same compound, the MIC in test [10] was 0.013 mg/L (≈ 0.0309 µM); in test [11], 0.003 mg/L (≈ 0.00714 µM); in test [12] it was 0.003 mg/L (≈ 0.00714 µM); in [13], 0.025 mg/L (≈ 0.0595 µM). Further, the ED50 in test [5] was 2 mg/kg; in test [8], 0.3 mg/kg; in [14], 1 mg/kg; in [15], 0.3 mg/kg. Further, in test [9], the Cytotoxicity worked out at 42 µg/mL.

For `C[C@@H](N)[C@@H]1CCN(c2c(F)c(N)c3c(=O)c(C(=O)O)cn(C4CC4)c3c2F)C1`, the MIC in test [1] was 0.006 mg/L (≈ 0.0153 µM); in [2], 0.05 mg/L (≈ 0.127 µM); in test [3], 0.003 mg/L (≈ 0.00765 µM); in [4], 0.025 mg/L (≈ 0.0637 µM); in test [6], 0.025 mg/L (≈ 0.0637 µM); in [7] it was 0.4 mg/L (≈ 1.02 µM). The MIC in [10] was 0.006 mg/L (≈ 0.0153 µM); in [11], 0.003 mg/L (≈ 0.00765 µM); in test [12], 0.006 mg/L (≈ 0.0153 µM); in test [13], 0.025 mg/L (≈ 0.0637 µM). Further, the PD50 in [5] was found to be 4 mg/kg. Moreover, the ED50 in test [8] turned out to be 2 mg/kg; in test [14], 0.7 mg/kg; in test [15] it was 0.2 mg/kg. Also, the Cytotoxicity in test [9] was less than 7.8 µg/mL.
